Data on 23 compounds can be found in ChEMBL document CHEMBL1135535, “Discovery and optimization of a series of carbazole ureas as NPY5 antagonists for the treatment of obesity” (J Med Chem, 2002).

A short description of data set [1]: Bioavailability in rat. It is filed as ADME, organism-based. Particulars: in vivo, read-out: Bioavailabiility. The gist of the method:
(§1)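 Rats received a DMA:PEG:H2O 1:1:1 solution, iv at 10 µmol/kg and po at 30 µmol/kg. Half-life, Vss, clearance, Cmax, Tmax and oral bioavailability were derived from plasma levels.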

Data set [2] concerns the target T1, Neuropeptide Y receptor type 5 (Rattus norvegicus, UniProt Q63634).
T1 sequence (Q63634 whole entry): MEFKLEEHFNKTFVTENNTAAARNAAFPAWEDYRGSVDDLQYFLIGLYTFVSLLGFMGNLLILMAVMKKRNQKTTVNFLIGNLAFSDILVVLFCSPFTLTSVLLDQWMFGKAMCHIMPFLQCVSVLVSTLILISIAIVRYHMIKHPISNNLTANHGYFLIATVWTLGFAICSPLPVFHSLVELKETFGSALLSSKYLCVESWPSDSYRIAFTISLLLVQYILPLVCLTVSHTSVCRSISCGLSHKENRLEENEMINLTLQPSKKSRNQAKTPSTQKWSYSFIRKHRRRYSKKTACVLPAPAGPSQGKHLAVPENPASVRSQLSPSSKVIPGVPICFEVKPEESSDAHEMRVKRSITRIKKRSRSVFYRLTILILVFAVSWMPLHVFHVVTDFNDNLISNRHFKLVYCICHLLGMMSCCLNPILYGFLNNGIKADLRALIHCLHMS
Briefly: Binding affinity against rat Neuropeptide Y receptor Y5. A digest of the protocol:
(§2)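 Membranes from Hi5 insect cells infected 48 h with baculovirus carrying rat or human NPY-5 receptor, prepared by sonication in hypotonic Tris/EDTA/sucrose buffer and harvested on a 41% sucrose cushion. 0.01 µCi [125I]PYY incubated with membranes and compound in HEPES buffer (CaCl2, MgCl2, 0.5% BSA, pH 7.4) for 2 h at room temperature. Filtered onto PEI-treated GF/C plates, then scintillation counted.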

In data set [3] the target is T2, Neuropeptide Y receptor type 5 (Homo sapiens, UniProt Q15761).
T2 sequence (Q15761 whole entry): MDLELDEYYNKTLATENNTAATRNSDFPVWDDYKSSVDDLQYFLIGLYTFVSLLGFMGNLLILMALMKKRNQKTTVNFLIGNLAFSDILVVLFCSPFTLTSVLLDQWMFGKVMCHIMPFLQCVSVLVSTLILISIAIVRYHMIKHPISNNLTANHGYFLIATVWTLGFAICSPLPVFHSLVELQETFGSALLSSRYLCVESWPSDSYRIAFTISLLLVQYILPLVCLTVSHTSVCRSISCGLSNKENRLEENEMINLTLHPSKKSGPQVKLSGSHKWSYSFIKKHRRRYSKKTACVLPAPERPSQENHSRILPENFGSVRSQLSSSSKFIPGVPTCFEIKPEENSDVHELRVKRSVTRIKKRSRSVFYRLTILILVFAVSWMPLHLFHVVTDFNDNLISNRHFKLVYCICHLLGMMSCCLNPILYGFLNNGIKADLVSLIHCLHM
Briefly: Binding affinity to the human Neuropeptide Y receptor Y5 (NPY5). The gist of the method:
as §2

A short description of data set [4]: Compound was evaluated for functional antagonism of NPY activity in cellular Ca flux.
Data set [5] can be described thus: Half life in rat was reported. It counts as ADME, organism-based. To be noted: in vivo. The gist of the method:
as §1

In data set [6] the target is T2, Neuropeptide Y receptor type 5. Description: In vitro human Neuropeptide Y receptor Y5 functional antagonism (reporter gene assay).
Data set [7] has as its system Salmonella typhimurium. Briefly: Ames activity in TA 98+S9, expressed as maximum fold increase in mutation frequency; NI means no increase. It counts as functional, organism-based. To be noted: Salmonella enterica subsp. enterica serovar Typhimurium. The gist of the method:
(§3)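 Salmonella typhimurium TA98 plate incorporation assay with S9 mix. The S9 is the postmitochondrial fraction of livers from Aroclor 1254-treated Sprague–Dawley rats, supplemented with cofactors for NADPH generation. Tested across 6–2000 μg/plate. The value is the maximum increase in mutation frequency relative to background across that dose range.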

The test system of data set [8] is Salmonella typhimurium. Description: Ames activity in TA 98+S9, expressed as maximum fold increase in mutation frequency. It counts as functional, Salmonella enterica subsp. enterica serovar Typhimurium. A digest of the protocol:
as §3

Data set [9] is described as follows: Tmax of compound at a dose 30 umol/kg administered orally. It is filed as ADME, organism-based. Particulars: in vivo, po.
The nature of data set [10]: Volume of distribution of compound at a dose 10 umol/kg was administered intravenously. It counts as ADME, organism-based. To be noted: in vivo, iv, read-out: Vss.
A short description of data set [11]: Bioavailability of compound at a dose 30 umol/kg administered orally. It is filed as ADME, organism-based. Particulars: eutheria, in vivo, po, at 30 µmol/kg.
A short description of data set [12]: Clearance level at a dose 10 umol/kg administered intravenously. It counts as ADME, organism-based. To be noted: in vivo, iv.
Data set [13] has as its target T2, Neuropeptide Y receptor type 5. Briefly: Compound was evaluated for functional antagonism of Neuropeptide Y receptor Y5 activity in cellular Ca flux.
The nature of data set [14]: Percent inhibition of 5-HT2b and adenosine transport at 10 uM Y1, Y2, Y4 and 80 other receptors at > 10 uM. It counts as functional. A digest of the protocol:
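Selectivity screen with compound tested at 10 µM for binding to 5HT2b receptor and for inhibition of adenosine transport. Y1, Y2, Y4 and 80 other receptors were also screened. Human Y1, Y2 and Y4 membranes came from SK-N-MC cells, KAN-TS cells and stable Y4-expressing CHO cells, using the [125I]PYY filtration binding format.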

A short description of data set [15]: Half-life of compound at a dose 30 umol/kg administered orally. To be noted: in vivo, po. It is filed as ADME, organism-based.
A short description of data set [16]: Half-life of compound at a dose 10 umol/kg was administered intravenously. It counts as ADME, organism-based. Particulars: in vivo, iv.
For data set [17], the target named is T2, Neuropeptide Y receptor type 5. Briefly: The compound was evaluated in vitro for: human Neuropeptide Y receptor Y5 functional antagonism.
Data set [18] in a line: Maximum concentration of compound at a dose 30 umol/kg administered orally. Also on record: dose 30 umol/kg, route oral. It is filed as ADME, organism-based. To be noted: in vivo, po.
Data set [19] deals with Rattus norvegicus. Briefly: Concentration of compound in rat plasma after oral dosing at 2 mg/kg after 90 min. It counts as functional, organism-based. Also on record: dose 2 mg/kg. A digest of the protocol:
(§4)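 Single oral dose of 2 mg/kg to rats. Plasma, whole brain and CSF concentrations were measured at 90 min.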

In data set [20] the test system is Rattus norvegicus. Briefly: Concentration of compound in rat CSF after oral dosing at 2 mg/kg after 90 min. It counts as functional, organism-based. On the set-up: dose 2 mg/kg. The gist of the method:
as §4

The subject of data set [21] is Rattus norvegicus. Briefly: Concentration of compound in rat whole brain after oral dosing at 2 mg/kg after 90 min. It counts as functional, organism-based. On the set-up: dose 2 mg/kg. The gist of the method:
as §4

For `CCn1c2ccccc2c2cc(NC(=O)CCc3ccncc3)ccc21`, the bioavailability in data set [1] was determined as 1%. In addition, the IC50 in [2] was 0.007 µM; in [3], 0.002 µM; in data set [4] it was 0.002 µM; in data set [6] it was 0.011 µM. In data set [5], the half-life was 0.25 h. Take `CC(C)c1c(N)ccc2c1c1ccccc1n2C(C)C`: the NI entry with Salmonella typhimurium [7] was “no increase”. On the same count and under the same terms, for `CCOc1c(N)ccc2c1c1ccccc1n2C(C)C` the value was “no increase”. Take `CS(=O)(=O)n1c2ccccc2c2cc(N)ccc21`: the Max fold increase in the data set with Salmonella typhimurium [8] was found to be 35.

Take `Cc1c(N)ccc2c1c1ccccc1n2C(C)C`: the NI entry with Salmonella typhimurium [7] was “no increase”. Consider `Cc1cc2c(cc1N)c1ccccc1n2C(C)C`, for which the Mutation frequency with Salmonella typhimurium [8] stood at 3. `CC(C)n1c2ccccc2c2cc(NC(=O)N3CCOCC3)ccc21`: the IC50 in data set [3] came out at 0.002 µM. On to `Cc1c(NC(=O)N2CCOCC2)ccc2c1c1ccccc1n2C(C)C`, for which the Tmax in data set [9] turned out to be 1 h. In addition, in data set [10], the Vd stood at 0.41 L/kg. In addition, the bioavailability in [11] stood at 76%. The same compound showed a clearance in data set [12] of 0.08 L/h/kg. Moreover, the concentration for half-maximal inhibition (IC50) in data set [13] is 0.006 µM; in [3] it was 0.003 µM; in [17], 0.037 µM. The inhibition in data set [14] stood at 70%. The half-life in data set [15] was 6.4 h; in [16] it was 3.7 h. For the same compound, the Cmax in [18] is 35 µM. `CC(C)n1c2ccccc2c2c(F)c(N)c(F)cc21` had a Mutation frequency with Salmonella typhimurium [8] of 2. `CC(C)n1c2ccccc2c2cc(N)c(Cl)cc21` had a Mutation frequency in the data set with Salmonella typhimurium [8] of 43. For `CC(C)(C)Cn1c2ccccc2c2cc(NC(=O)N3CCOCC3)ccc21`, in data set [3], the IC50 came out at 0.078 µM. Still for that read-out and setting: with `CN(C)S(=O)(=O)n1c2ccccc2c2cc(NC(=O)CCc3ccncc3)ccc21` the figure was 0.008 µM; with `Cn1c2ccccc2c2cc(NC(=O)CCc3ccncc3)ccc21`, 0.033 µM; with `Cc1c(NC(=O)N2CCOCC2)cc(C)c2c1c1ccccc1n2C(C)C`, 0.71 µM. Take `Nc1ccc2c(c1)c1ccccc1n2C1CCOC1` (stereo unspecified): in the data set on Salmonella typhimurium [8], the Mutation frequency is 66. As to `CN(C)S(=O)(=O)n1c2ccccc2c2cc(N)ccc21`, the Max fold increase with Salmonella typhimurium [8] came out at 39. For the compound `CCn1c2ccccc2c2ccc(NC(=O)CCc3ccncc3)cc21`, the IC50 in data set [3] was 0.8 µM. The same measure, in the same setting: for `CCn1c2ccccc2c2cc(CNC(=O)Cc3ccncc3)ccc21` the value was 3.4 µM; for `Cc1cc2c(c(C)c1NC(=O)N1CCOCC1)c1ccccc1n2C(C)C`, 0.39 µM. Consider `CCn1c2ccccc2c2cc(NC(=O)N3CCOCC3)ccc21`, for which the Concentration turned out to be 740 nM with Rattus norvegicus [19], 17 nM in the data set on Rattus norvegicus [20] and 500 nM in the data set on Rattus norvegicus [21]. In data set [3], this compound displayed an IC50 of 0.007 µM.

For `Cc1c(N)cc(C)c2c1c1ccccc1n2C(C)C`, the NI result in the data set with Salmonella typhimurium [7] is “no increase”.

In the case of `CN(C)S(=O)(=O)n1c2ccccc2c2cc(NC(=O)N3CCOCC3)ccc21`, in data set [3], the IC50 worked out at 0.35 µM.

On to `CC(C)n1c2ccccc2c2c(F)c(NC(=O)N3CCOCC3)c(F)cc21`, for which the IC50 in [3] worked out at 0.012 µM.
